Reference: ChEMBL document CHEMBL1151473, “Posaconazole activity against Candida glabrata after exposure to caspofungin or amphotericin B” (2008)
Values after ≈ are worked out from the molar mass of the structure shown. Active and inactive are the calls of the source. The calls are words filed in the database; no cut-off is given here.

Experiments:
Candida parapsilosis = test: Antifungal activity against Candida parapsilosis ATCC 22019 after 48 hrs by broth microdilution method; type: functional; details: Lodderomyces parapsilosis, ATCC 22019, 48 h
In short: (§1)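 CLSI broth microdilution with final drug concentrations […], incubated at 35°C and read spectrophotometrically at 490 nm at 24 and 48 h. MIC is the first concentration giving 50% turbidity reduction versus control, or 90% for amphotericin B. Run in quintuplicate.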

Nakaseomyces glabratus [1] = test: Antifungal activity against Candida glabrata isolate 4198 after 48 hrs by broth microdilution method; type: functional; in short: as §1
Nakaseomyces glabratus [2] = test: Antifungal activity against Candida glabrata isolate 4205 after 48 hrs by broth microdilution method; type: functional; details: isolate 4205, 48 h; in short: as §1
Nakaseomyces glabratus [3] = test: Antifungal activity against Candida glabrata isolate 4293 after 48 hrs by broth microdilution method; type: functional; in short: as §1
Nakaseomyces glabratus [4] = test: Antifungal activity against Candida glabrata isolate 4370 after 48 hrs by broth microdilution method; type: functional; in short: as §1
Nakaseomyces glabratus [5] = test: Antifungal activity against Candida glabrata isolate 4293 pretreated overnight with 0.5 times of amphotericin B MIC measured after 48 hrs by broth microdilution method; type: functional
Nakaseomyces glabratus [6] = test: Antifungal activity against Candida glabrata isolate 4293 pretreated overnight with 0.5 times of caspofungin MIC measured after 48 hrs by broth microdilution method; type: functional
Nakaseomyces glabratus [7] = test: Antifungal activity against Candida glabrata isolate 4370 pretreated overnight with 0.5 times of amphotericin B MIC measured after 48 hrs by broth microdilution method; type: functional
Nakaseomyces glabratus [8] = test: Antifungal activity against Candida glabrata isolate 4370 pretreated overnight with 0.5 times of caspofungin MIC measured after 48 hrs by broth microdilution method; type: functional
Nakaseomyces glabratus [9] = test: Antifungal activity against Candida glabrata isolate 4293 assessed as viable yeast cells pretreated overnight with 0.015 ug/ml caspofungin measured at 0.5 ug/ml after 48 hrs; type: functional
Nakaseomyces glabratus [10] = test: Antifungal activity against Candida glabrata isolate 4293 assessed as viable yeast cells pretreated overnight with 0.25 ug/ml caspofungin measured at 0.5 ug/ml after 48 hrs; type: functional
Nakaseomyces glabratus [11] = test: Antifungal activity against Candida glabrata isolate 4293 assessed as viable yeast cells pretreated overnight with 0.015 ug/ml caspofungin measured at 4 ug/ml measured after 48 hrs; type: functional
Nakaseomyces glabratus [12] = test: Antifungal activity against Candida glabrata isolate 4293 assessed as viable yeast cells pretreated overnight with 0.25 ug/ml caspofungin measured at 4 ug/ml measured after 48 hrs; type: functional
Nakaseomyces glabratus [13] = test: Antifungal activity against Candida glabrata isolate 4293 at 5 ug/disk after 24 hrs by halo assay; type: functional; details: isolate 4293, 24 h, read-out: IZ
In short: (§2)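 Exposed or unexposed C. glabrata 4293 cells (1 x 10^6 CFU/ml) plated on Mueller-Hinton agar with methylene blue. 6-mm disks loaded with 20 µl posaconazole at 5 or 15 µg. Incubated at 35°C; inhibition zone diameters measured at 24 and 48 h; quintuplicate.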

Nakaseomyces glabratus [14] = test: Antifungal activity against Candida glabrata isolate 4293 at 15 ug/disk after 24 hrs by halo assay; type: functional; details: isolate 4293, 24 h, read-out: IZ; in short: as §2
Nakaseomyces glabratus [15] = test: Antifungal activity against Candida glabrata isolate 4293 pretreated overnight with 0.5 times of caspofungin MIC measured at 5 ug/disk after 24 hrs by halo assay; type: functional; details: read-out: IZ; in short: as §2
Nakaseomyces glabratus [16] = test: Antifungal activity against Candida glabrata isolate 4293 pretreated overnight with 0.5 times of caspofungin MIC measured at 15 ug/disk after 24 hrs by halo assay; type: functional; details: read-out: IZ; in short: as §2
Nakaseomyces glabratus [17] = test: Antifungal activity against Candida glabrata isolate 4198 pretreated overnight with 0.5 times of amphotericin B MIC measured after 48 hrs by broth microdilution method; type: functional
Nakaseomyces glabratus [18] = test: Antifungal activity against Candida glabrata isolate 4198 pretreated overnight with 0.5 times of caspofungin MIC measured after 48 hrs by broth microdilution method; type: functional
Nakaseomyces glabratus [19] = test: Antifungal activity against Candida glabrata isolate 4205 pretreated overnight with 0.5 times of amphotericin B MIC measured after 48 hrs by broth microdilution method; type: functional
Nakaseomyces glabratus [20] = test: Antifungal activity against Candida glabrata isolate 4205 pretreated overnight with 0.5 times of caspofungin MIC measured after 48 hrs by broth microdilution method; type: functional
Nakaseomyces glabratus [21] = test: Antifungal activity against Candida glabrata isolate 4293 pretreated overnight with 0.125 times of caspofungin MIC measured at 5 ug/disk after 24 hrs by halo assay; type: functional; details: read-out: IZ; in short: as §2
Nakaseomyces glabratus [22] = test: Antifungal activity against Candida glabrata isolate 4293 pretreated overnight with 0.125 times of caspofungin MIC measured at 15 ug/disk after 24 hrs by halo assay; type: functional; details: read-out: IZ; in short: as §2
Nakaseomyces glabratus [23] = test: Antifungal activity against Candida glabrata isolate 4293 pretreated overnight with 0.5 times of amphotericin B MIC measured at 5 ug/disk after 24 hrs by halo assay; type: functional; details: read-out: IZ; in short: as §2
Nakaseomyces glabratus [24] = test: Antifungal activity against Candida glabrata isolate 4293 pretreated overnight with 0.5 times of amphotericin B MIC measured at 15 ug/disk after 24 hrs by halo assay; type: functional; details: read-out: IZ; in short: as §2
Nakaseomyces glabratus [25] = test: Antifungal activity against Candida glabrata isolate 4293 pretreated overnight with 0.125 times of amphotericin B MIC measured at 5 ug/disk after 24 hrs by halo assay; type: functional; details: read-out: IZ; in short: as §2
Nakaseomyces glabratus [26] = test: Antifungal activity against Candida glabrata isolate 4293 pretreated overnight with 0.125 times of amphotericin B MIC measured at 15 ug/disk after 24 hrs by halo assay; type: functional; details: read-out: IZ; in short: as §2
Nakaseomyces glabratus [27] = test: (§3) Antifungal activity against 2.44 x 10^8 CFU Candida glabrata isolate 4293 infected in CD1 mouse assessed as reduction in colony forming units treated with a therapeutic regimen of sterile saline solution from day 1 to day 2 followed by 15 mg/kg/day drug administration via oral gavage from day 3 to day 6 post […] challenge measured on day 7 postinfection relative to control; type: functional, organism-based
In short: (§4)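 CD1 male mice, 25 g, made neutropenic with intraperitoneal cyclophosphamide at 200 mg/kg/day on days −4, +1 and +4. Infected intravenously with C. glabrata 4293 in 0.2 ml. Therapy starts 24 h postchallenge: sterile saline placebo, then once-daily oral gavage in 0.2 ml. Kidney pairs homogenized and plated on Sabouraud dextrose agar for CFU; seven to eight animals per group; medians reported.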

Nakaseomyces glabratus [28] = test: as §3, with “1.04” for “2.44”, “30” for “15”; type: functional, organism-based; in short: as §4

In the case of `OC(Cn1cncn1)(Cn1cncn1)c1ccc(F)cc1F` [FLUCONAZOLE], the MIC (Candida parapsilosis) was 4 µg/mL (≈ 13.1 µM), the MIC (Nakaseomyces glabratus [1]) was over 64 µg/mL and the MIC (Nakaseomyces glabratus [2]) was 1 µg/mL (≈ 3.27 µM). It also gave an MIC (Nakaseomyces glabratus [3]) of 32 µg/mL (≈ 104 µM) and an MIC (Nakaseomyces glabratus [4]) of 16 µg/mL (≈ 52.2 µM).

Molecule `CC[C@@H]([C@H](C)O)n1ncn(-c2ccc(N3CCN(c4ccc(OC[C@@H]5CO[C@@](Cn6cncn6)(c6ccc(F)cc6F)C5)cc4)CC3)cc2)c1=O` [POSACONAZOLE] has an MIC (Nakaseomyces glabratus [5]) of 0.25 µg/mL (≈ 0.357 µM), an MIC (Nakaseomyces glabratus [6]) of 0.125 µg/mL (≈ 0.178 µM) and an MIC (Nakaseomyces glabratus [7]) of 0.06 µg/mL (≈ 0.0856 µM). For the same molecule, the MIC (Nakaseomyces glabratus [8]) was 0.125 µg/mL (≈ 0.178 µM), the Activity (Nakaseomyces glabratus [9]) was 6.2% and the Activity (Nakaseomyces glabratus [10]) was 6.2%. For the same molecule, the Activity (Nakaseomyces glabratus [11]) was 0.01%, the Activity (Nakaseomyces glabratus [12]) was 0.01% and the zone of inhibition at 5 µg/disc (Nakaseomyces glabratus [13]) was 29 mm. It also gave a zone of inhibition at 15 µg/disc (Nakaseomyces glabratus [14]) of 30 mm, a zone of inhibition at 5 µg/disc (Nakaseomyces glabratus [15]) of 26.8 mm and a zone of inhibition at 15 µg/disc (Nakaseomyces glabratus [16]) of 29 mm. For the same molecule, the MIC (Nakaseomyces glabratus [17]) was 0.5 µg/mL (≈ 0.713 µM), the MIC (Candida parapsilosis) was at most 0.03 µg/mL and the MIC (Nakaseomyces glabratus [1]) was 0.5 µg/mL (≈ 0.713 µM). The MIC (Nakaseomyces glabratus [2]) was at most 0.03 µg/mL, the MIC (Nakaseomyces glabratus [3]) was 0.25 µg/mL (≈ 0.357 µM) and the MIC (Nakaseomyces glabratus [4]) was 0.06 µg/mL (≈ 0.0856 µM). The MIC (Nakaseomyces glabratus [18]) was 1 µg/mL (≈ 1.43 µM), the MIC (Nakaseomyces glabratus [19]) was at most 0.03 µg/mL and the MIC (Nakaseomyces glabratus [20]) was 0.06 µg/mL (≈ 0.0856 µM). For the same molecule, the zone of inhibition at 5 µg/disc (Nakaseomyces glabratus [21]) was 28 mm, the zone of inhibition at 15 µg/disc (Nakaseomyces glabratus [22]) was 29.6 mm and the zone of inhibition at 5 µg/disc (Nakaseomyces glabratus [23]) was 28.4 mm. For the same molecule, the zone of inhibition at 15 µg/disc (Nakaseomyces glabratus [24]) was 29.8 mm, the zone of inhibition at 5 µg/disc (Nakaseomyces glabratus [25]) was 27 mm and the zone of inhibition at 15 µg/disc (Nakaseomyces glabratus [26]) was 30 mm. For the same molecule, the Activity (Nakaseomyces glabratus [27]) was “Active” and the Activity (Nakaseomyces glabratus [28]) was “Active”.
